# Measurements: ChEMBL document CHEMBL3351548, “UNC2025, a potent and orally bioavailable MER/FLT3 dual inhibitor” (J Med Chem, 2014)
# Activity calls are given as the source filed them. The rule behind the calls is not given here.
# What was measured:
# [1] = AUClast in Swiss albino mouse at 10 mg/kg, po; type: ADME, organism-based; design: time 0 - last, dose 10 mg/kg, route oral; conditions: plasma
# How it was run: (§1)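 Mouse PK after single intravenous or oral dose; n = 3 mice per time point. Parameters reported: T1/2, Cmax, AUClast, Vss and CL for iv; Tmax, Cmax, AUClast and %F for po. One iv formulation given is 7.5% v/v N-methyl pyrrolidone with 20% cremophor EL in water.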
# [2] = Volume of distribution at steady state in Swiss albino mouse at 1 mg/kg, iv; type: ADME, organism-based; design: dose 1 mg/kg, route intravenous; conditions: in vivo, read-out: Vdss; how it was run: as §1
# [3] = Cmax in Swiss albino mouse at 1 mg/kg, iv; type: ADME, organism-based; design: dose 1 mg/kg, route intravenous; conditions: in vivo; how it was run: as §1
# [4] = Tmax in Swiss albino mouse at 10 mg/kg, po; type: ADME, organism-based; design: dose 10 mg/kg, route oral; conditions: in vivo; how it was run: as §1
# [5] = Half life in Swiss albino mouse at 1 mg/kg, iv; type: ADME, organism-based; design: dose 1 mg/kg, route intravenous; conditions: in vivo; how it was run: as §1
# [6] = Cmax in Swiss albino mouse at 10 mg/kg, po; type: ADME, organism-based; design: dose 10 mg/kg, route oral; conditions: in vivo; how it was run: as §1
# [7] = AUClast in Swiss albino mouse at 1 mg/kg, iv; type: ADME, organism-based; design: dose 1 mg/kg, route intravenous, time 0 - last; conditions: plasma; how it was run: as §1
# [8] = Clearance in Swiss albino mouse at 1 mg/kg, iv; type: ADME, organism-based; design: dose 1 mg/kg, route intravenous; conditions: in vivo; how it was run: as §1
# [9] = system: Mus musculus; test: Oral bioavailability in Swiss albino mouse at 10 mg/kg; type: ADME, organism-based; conditions: in vivo; how it was run: as §1
# [10] = Cmax in Swiss albino mouse at 3 mg/kg, iv; type: ADME, organism-based; design: dose 3 mg/kg, route intravenous; conditions: in vivo; how it was run: as §1
# [11] = AUClast in Swiss albino mouse at 3 mg/kg, iv; type: ADME, organism-based; design: time 0 - last, dose 3 mg/kg, route intravenous; conditions: plasma; how it was run: as §1
# [12] = Half life in Swiss albino mouse at 3 mg/kg, iv; type: ADME, organism-based; design: dose 3 mg/kg, route intravenous; conditions: in vivo; how it was run: as §1
# [13] = Volume of distribution at steady state in Swiss albino mouse at 3 mg/kg, iv; type: ADME, organism-based; design: dose 3 mg/kg, route intravenous; conditions: in vivo, read-out: Vdss; how it was run: as §1
# [14] = Tmax in Swiss albino mouse at 3 mg/kg, po; type: ADME, organism-based; design: dose 3 mg/kg, route oral; conditions: in vivo; how it was run: as §1
# [15] = Cmax in Swiss albino mouse at 3 mg/kg, po; type: ADME, organism-based; design: dose 3 mg/kg, route oral; conditions: in vivo; how it was run: as §1
# [16] = Clearance in Swiss albino mouse at 3 mg/kg, iv; type: ADME, organism-based; design: dose 3 mg/kg, route intravenous; conditions: in vivo; how it was run: as §1
# [17] = system: Mus musculus; test: Oral bioavailability in Swiss albino mouse at 3 mg/kg; type: ADME, organism-based; conditions: in vivo; how it was run: as §1
# [18] = AUClast in Swiss albino mouse at 3 mg/kg, po; type: ADME, organism-based; design: time 0 - last, dose 3 mg/kg, route oral; conditions: plasma; how it was run: as §1
# [19] = target: NT-3 growth factor receptor (Homo sapiens, UniProt Q16288); test: Inhibition of TRKC (unknown origin) by Off-chip Mobility Shift Assay
# How it was run: (§2)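 Kinase panel run in duplicate using a microcapillary electrophoresis (mobility shift) assay. Screening concentration was 100 nM. IC50 values were then determined at each kinase's ATP Km.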
# [20] = target: Hepatocyte growth factor receptor (Homo sapiens, UniProt P08581); test: Inhibition of Met (unknown origin) by Off-chip Mobility Shift Assay; how it was run: as §2
# Chain of Hepatocyte growth factor receptor (P08581 whole entry): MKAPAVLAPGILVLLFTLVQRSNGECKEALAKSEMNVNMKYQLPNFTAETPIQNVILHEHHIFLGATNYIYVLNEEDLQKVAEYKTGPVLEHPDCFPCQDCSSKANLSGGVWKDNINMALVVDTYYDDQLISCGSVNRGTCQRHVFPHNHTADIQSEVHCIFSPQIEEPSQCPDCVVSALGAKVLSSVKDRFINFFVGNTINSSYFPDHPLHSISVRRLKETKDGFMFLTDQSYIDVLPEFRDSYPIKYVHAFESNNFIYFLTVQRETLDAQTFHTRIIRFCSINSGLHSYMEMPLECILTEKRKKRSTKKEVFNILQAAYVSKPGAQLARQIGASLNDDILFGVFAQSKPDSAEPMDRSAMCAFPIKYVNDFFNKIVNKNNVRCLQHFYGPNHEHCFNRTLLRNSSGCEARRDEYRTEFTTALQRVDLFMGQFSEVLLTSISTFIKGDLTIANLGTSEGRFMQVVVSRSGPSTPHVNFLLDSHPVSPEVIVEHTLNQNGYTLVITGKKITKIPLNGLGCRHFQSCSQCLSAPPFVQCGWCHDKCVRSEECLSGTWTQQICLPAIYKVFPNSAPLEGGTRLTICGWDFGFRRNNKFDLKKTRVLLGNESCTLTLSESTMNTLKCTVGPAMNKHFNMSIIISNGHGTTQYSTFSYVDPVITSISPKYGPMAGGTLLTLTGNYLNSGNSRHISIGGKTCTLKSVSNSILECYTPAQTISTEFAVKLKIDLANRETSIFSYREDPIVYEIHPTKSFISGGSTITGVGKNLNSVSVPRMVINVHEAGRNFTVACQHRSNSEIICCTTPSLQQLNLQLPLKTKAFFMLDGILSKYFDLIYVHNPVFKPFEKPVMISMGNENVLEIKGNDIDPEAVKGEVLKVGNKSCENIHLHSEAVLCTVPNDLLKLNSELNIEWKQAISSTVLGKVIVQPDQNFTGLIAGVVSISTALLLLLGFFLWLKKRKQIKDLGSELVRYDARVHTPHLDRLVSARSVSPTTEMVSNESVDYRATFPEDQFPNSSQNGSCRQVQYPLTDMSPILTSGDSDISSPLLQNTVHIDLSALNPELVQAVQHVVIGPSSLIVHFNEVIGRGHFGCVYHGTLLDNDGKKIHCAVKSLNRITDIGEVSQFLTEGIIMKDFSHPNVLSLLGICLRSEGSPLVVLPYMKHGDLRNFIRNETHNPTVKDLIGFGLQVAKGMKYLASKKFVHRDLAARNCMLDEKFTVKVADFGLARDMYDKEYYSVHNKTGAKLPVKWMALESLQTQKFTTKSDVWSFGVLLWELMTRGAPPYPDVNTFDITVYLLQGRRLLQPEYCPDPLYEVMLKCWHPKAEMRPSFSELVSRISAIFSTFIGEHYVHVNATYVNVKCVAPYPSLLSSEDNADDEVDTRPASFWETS
# [21] = system: 697; test: Inhibition of Mer phosphorylation in human 697 cells xenografted in NOD.Cg-Prkdcscid Il2rgtm1Wjl/SzJ mouse at 3 mg/kg, po administered as single dose measured after 30 mins post dose by densitometry relative to control; type: functional; conditions: Mus musculus, 697, 0.5 h
# How it was run: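 NSG mice received 2 × 10^6 697 B-ALL cells by tail-vein injection, with 14 days for engraftment. A single 3 mg/kg dose or saline vehicle (10 mL/kg) was given by oral gavage, and femurs were taken 30 min later. Marrow cells were held 10 min at room temperature in RPMI with 20% FBS and 240 μM pervanadate. Mer was then immunoprecipitated and p-Mer/total Mer quantified by Western densitometry; n = 6.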
# [22] = target: STE20-like serine/threonine-protein kinase (Homo sapiens, UniProt Q9H2G2); test: Inhibition of SLK (unknown origin) by Off-chip Mobility Shift Assay; how it was run: as §2
# Chain of STE20-like serine/threonine-protein kinase (Q9H2G2 whole entry): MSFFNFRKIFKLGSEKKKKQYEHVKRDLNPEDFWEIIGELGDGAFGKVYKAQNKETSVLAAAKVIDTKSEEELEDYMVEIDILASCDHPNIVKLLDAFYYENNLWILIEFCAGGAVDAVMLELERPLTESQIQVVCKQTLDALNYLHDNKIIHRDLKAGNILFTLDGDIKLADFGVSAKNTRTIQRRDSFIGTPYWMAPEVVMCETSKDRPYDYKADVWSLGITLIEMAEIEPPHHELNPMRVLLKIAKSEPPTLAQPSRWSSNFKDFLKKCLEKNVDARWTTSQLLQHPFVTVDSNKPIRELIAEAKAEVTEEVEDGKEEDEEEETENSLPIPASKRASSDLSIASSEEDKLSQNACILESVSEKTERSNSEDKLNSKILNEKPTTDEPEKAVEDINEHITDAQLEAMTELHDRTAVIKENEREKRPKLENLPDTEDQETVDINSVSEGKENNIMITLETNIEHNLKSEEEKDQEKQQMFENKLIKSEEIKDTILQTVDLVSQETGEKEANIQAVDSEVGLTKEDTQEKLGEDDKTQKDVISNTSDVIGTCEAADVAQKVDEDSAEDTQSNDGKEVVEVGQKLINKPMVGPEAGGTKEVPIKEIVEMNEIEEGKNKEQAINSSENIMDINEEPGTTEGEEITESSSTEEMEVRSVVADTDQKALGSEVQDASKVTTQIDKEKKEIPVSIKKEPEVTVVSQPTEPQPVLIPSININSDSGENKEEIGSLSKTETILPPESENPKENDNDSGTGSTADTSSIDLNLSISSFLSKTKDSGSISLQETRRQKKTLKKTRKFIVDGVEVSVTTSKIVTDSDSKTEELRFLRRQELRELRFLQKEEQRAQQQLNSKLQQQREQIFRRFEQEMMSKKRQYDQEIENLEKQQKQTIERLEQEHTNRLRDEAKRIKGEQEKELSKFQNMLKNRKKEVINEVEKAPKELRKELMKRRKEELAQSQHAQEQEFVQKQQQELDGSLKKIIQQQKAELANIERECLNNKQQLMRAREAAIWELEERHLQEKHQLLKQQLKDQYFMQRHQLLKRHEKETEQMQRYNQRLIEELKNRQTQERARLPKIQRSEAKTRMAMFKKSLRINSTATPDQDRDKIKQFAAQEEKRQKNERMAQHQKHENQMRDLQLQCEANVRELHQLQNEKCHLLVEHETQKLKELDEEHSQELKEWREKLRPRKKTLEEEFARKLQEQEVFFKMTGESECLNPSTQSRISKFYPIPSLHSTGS
# [23] = Plasma concentration in human 697 cells xenografted NOD.Cg-Prkdcscid Il2rgtm1Wjl/SzJ mouse at 3 mg/kg, po administered as single dose measured after 30 mins post dose; type: ADME, organism-based; design: dose 3 mg/kg, route oral
# [24] = target: T1, NUAK family SNF1-like kinase 1 (Homo sapiens, UniProt O60285); test: Inhibition of Nuak1 (unknown origin) by Off-chip Mobility Shift Assay; how it was run: as §2
# T1 sequence (O60285 whole entry): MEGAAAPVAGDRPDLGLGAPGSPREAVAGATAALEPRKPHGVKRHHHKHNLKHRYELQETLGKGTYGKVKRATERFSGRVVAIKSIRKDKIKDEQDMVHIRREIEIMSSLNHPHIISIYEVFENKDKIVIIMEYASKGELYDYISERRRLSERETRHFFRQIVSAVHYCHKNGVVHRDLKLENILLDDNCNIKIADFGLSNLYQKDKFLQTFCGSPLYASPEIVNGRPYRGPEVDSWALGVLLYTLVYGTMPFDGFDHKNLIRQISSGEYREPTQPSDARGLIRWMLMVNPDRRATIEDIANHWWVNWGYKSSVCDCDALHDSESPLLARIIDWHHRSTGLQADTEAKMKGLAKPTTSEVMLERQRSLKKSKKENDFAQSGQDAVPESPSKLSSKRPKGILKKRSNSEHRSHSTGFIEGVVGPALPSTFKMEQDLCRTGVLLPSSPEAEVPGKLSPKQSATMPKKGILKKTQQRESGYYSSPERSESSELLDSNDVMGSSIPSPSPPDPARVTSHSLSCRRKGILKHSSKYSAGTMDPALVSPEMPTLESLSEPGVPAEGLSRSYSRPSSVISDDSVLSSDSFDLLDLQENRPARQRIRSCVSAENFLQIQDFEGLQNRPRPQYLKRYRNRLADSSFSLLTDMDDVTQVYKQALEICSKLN
# [25] = Plasma protein binding in human 697 cells xenografted NOD.Cg-Prkdcscid Il2rgtm1Wjl/SzJ mouse at 3 mg/kg, po administered as single dose measured after 30 mins post dose; type: ADME, organism-based; design: dose 3 mg/kg, route oral; conditions: read-out: PPB (converted)
# How it was run: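 Plasma protein binding was measured in mice, n = 3.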
# [26] = system: Plasma; test: Fraction unbound in plasma of human 697 cells xenografted NOD.Cg-Prkdcscid Il2rgtm1Wjl/SzJ mouse at 3 mg/kg, po administered as single dose measured after 30 mins post dose; type: ADME, organism-based; design: dose 3 mg/kg, route oral; conditions: in vivo, 0.5 h
# [27] = target: Mast/stem cell growth factor receptor Kit (Homo sapiens, UniProt P10721); test: Inhibition of Kit (unknown origin) by Off-chip Mobility Shift Assay; how it was run: as §2
# Chain of Mast/stem cell growth factor receptor Kit (P10721 whole entry): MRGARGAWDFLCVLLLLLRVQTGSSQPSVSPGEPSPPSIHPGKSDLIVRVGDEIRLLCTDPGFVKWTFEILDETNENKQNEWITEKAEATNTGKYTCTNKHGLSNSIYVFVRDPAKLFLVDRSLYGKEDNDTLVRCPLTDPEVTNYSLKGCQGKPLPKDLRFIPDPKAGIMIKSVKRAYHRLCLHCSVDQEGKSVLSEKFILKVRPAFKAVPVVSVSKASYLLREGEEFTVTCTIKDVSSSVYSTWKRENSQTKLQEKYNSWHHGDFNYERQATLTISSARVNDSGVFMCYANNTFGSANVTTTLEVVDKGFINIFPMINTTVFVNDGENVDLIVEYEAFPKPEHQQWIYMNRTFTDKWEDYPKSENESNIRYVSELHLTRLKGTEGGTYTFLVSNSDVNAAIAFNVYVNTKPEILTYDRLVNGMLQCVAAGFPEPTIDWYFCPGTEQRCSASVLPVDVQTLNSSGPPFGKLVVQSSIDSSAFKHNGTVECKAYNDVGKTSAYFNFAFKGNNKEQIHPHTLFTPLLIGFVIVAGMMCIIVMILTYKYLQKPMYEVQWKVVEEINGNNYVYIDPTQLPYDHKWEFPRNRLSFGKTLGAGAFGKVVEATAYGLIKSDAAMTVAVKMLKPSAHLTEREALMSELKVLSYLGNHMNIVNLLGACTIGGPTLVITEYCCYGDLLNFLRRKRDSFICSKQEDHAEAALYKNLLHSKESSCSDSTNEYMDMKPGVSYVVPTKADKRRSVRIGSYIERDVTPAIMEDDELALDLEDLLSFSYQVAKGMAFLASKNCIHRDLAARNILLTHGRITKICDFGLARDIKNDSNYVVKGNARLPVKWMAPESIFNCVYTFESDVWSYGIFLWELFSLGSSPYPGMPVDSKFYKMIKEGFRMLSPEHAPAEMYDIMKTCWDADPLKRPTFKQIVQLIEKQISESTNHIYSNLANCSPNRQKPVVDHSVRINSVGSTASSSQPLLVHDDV
# [28] = Kinetic solubility of the compound in normal saline at pH 7.4; type: physicochemical; conditions: buffer
# [29] = target: T2, Tyrosine-protein kinase Mer (Homo sapiens) (UniProt Q12866); conditions: A549, 50 to 300 nM
# T2 sequence (whole entry): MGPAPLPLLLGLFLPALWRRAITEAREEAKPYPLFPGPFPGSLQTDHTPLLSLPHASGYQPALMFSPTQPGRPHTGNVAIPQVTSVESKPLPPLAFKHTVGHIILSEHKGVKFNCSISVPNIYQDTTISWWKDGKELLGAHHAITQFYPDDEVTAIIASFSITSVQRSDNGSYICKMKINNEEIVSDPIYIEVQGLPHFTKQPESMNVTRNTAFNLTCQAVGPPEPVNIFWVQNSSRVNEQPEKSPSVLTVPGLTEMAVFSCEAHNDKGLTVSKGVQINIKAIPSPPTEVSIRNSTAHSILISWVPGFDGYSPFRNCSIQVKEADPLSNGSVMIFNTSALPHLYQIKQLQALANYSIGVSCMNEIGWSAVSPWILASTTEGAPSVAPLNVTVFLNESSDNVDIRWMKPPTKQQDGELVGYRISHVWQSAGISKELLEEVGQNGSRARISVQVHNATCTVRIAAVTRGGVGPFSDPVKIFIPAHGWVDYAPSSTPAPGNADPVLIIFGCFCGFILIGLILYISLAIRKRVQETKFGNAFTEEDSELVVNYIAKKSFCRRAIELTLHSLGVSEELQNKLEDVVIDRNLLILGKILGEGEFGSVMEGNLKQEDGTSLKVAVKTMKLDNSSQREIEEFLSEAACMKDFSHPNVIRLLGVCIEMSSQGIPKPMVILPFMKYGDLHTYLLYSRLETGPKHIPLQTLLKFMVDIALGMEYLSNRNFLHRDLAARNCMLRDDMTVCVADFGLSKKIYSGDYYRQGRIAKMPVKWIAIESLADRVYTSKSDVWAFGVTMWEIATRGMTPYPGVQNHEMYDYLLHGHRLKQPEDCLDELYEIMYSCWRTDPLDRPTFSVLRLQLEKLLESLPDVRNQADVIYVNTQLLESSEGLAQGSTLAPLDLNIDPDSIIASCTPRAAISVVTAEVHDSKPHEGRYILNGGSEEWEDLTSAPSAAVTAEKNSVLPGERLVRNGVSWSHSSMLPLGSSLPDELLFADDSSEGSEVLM
# [30] = target: Receptor-type tyrosine-protein kinase FLT3 (Homo sapiens) (UniProt P36888); conditions: MOLM-14, 10 to 50 nM
# Chain of Receptor-type tyrosine-protein kinase FLT3 (Homo sapiens) (P36888 whole entry): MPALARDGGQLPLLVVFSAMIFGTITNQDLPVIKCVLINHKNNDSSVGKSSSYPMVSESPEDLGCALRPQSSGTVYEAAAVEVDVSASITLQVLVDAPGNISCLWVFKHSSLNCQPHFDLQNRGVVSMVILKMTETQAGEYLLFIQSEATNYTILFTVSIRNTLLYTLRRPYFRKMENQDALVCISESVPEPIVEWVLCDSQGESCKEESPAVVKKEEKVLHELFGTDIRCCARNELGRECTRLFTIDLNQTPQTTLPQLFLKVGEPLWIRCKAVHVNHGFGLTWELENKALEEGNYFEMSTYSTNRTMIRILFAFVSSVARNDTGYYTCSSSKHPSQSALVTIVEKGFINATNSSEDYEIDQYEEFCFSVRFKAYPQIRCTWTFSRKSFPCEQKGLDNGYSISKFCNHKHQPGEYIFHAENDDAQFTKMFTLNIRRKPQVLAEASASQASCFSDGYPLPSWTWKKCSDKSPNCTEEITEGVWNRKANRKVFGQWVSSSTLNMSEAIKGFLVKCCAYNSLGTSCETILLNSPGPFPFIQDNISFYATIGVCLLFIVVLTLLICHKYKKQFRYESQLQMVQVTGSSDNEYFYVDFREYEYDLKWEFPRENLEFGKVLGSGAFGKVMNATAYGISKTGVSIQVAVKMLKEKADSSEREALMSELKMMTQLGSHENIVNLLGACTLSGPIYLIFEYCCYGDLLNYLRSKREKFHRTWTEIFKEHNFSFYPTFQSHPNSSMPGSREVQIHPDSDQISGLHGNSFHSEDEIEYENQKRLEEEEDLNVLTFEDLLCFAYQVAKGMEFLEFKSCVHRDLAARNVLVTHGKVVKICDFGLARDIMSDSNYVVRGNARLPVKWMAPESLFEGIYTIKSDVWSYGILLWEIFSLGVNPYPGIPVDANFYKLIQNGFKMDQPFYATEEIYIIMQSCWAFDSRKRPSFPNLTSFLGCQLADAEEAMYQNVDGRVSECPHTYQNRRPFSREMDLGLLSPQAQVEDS
SMILES,Cmax [10] [nM],AUC(0-t) [11] [µM·h],half-life [12] [min],Vd [13] [L/kg],Tmax [14] [min],Cmax [15] [nM],clearance [16] [mL/min/kg],F [17] [%],AUC(0-t) [18] [µM·h],further results
CCCCNc1ncc2c(-c3ccc(S(=O)(=O)N4CCN(C)CC4)c(F)c3)cn([C@H]3CC[C@H](O)CC3)c2n1,–,–,–,–,–,–,–,–,–,AUC(0-t) [1]: 0.66 µM·h; Vd [2]: 5.5 L/kg; Cmax [3]: 400 nM; Tmax [4]: 15 min; half-life [5]: 48 min; Cmax [6]: 390 nM; AUC(0-t) [7]: 0.27 µM·h; clearance [8]: 103 mL/min/kg; F [9]: 25%
CN1CCN(Cc2ccc(-c3cn([C@H]4CC[C@H](O)CC4)c4nc(NCCC5CC5)ncc34)cc2)CC1,6500,12,264,2,60,1300,7.2,78,9,–
CCCCNc1ncc2c(-c3ccc(CN4CCN(C)CC4)cc3)cn([C@H]3CC[C@H](O)CC3)c2n1 [listing 1 of 2 here],4100,9.2,228,2.3,30,1600,9.2,100,9.2,IC50 [19]: 4.38 nM; IC50 [20]: 364 nM; inhibition in vivo at 3 mg/kg [21]: > 90%; IC50 [22]: 6.14 nM; concentration at 0.5 h [23]: 1600 nM; IC50 [24]: 7.97 nM; fraction unbound at 0.5 h [25]: 0.014; Cp(f) [26]: 22 nM; IC50 [27]: 8.18 nM
CCCCNc1ncc2c(-c3ccc(S(=O)(=O)N4CCOCC4)cc3)nn([C@H]3CC[C@H](O)CC3)c2n1,16000,3.3,138,0.43,30,13,30,0.3,0.01,–
CCCCNc1ncc2c(-c3ccc(CN4CCN(C)CC4)cc3)cn([C@H]3CC[C@H](O)CC3)c2n1.Cl,–,–,–,–,–,–,–,–,–,Kinetic_solubility [28]: 38 µg/mL
CN1CCN(S(=O)(=O)c2ccc(-c3cn([C@H]4CC[C@H](O)CC4)c4nc(NCCC5CC5)ncc34)c(F)c2)CC1,1200,1,72,5.3,15,420,76,67,0.69,–
CCCCNc1ncc2c(-c3ccc(CN4CCN(C)CC4)cc3)cn([C@H]3CC[C@H](O)CC3)c2n1 [listing 2 of 2 here],–,–,–,–,–,–,–,–,–,inhibition [29]: Active; inhibition [30]: Active
CCCCNc1ncc2c(-c3ccc(S(=O)(=O)N4CCOCC4)cc3)cn([C@H]3CC[C@H](O)CC3)c2n1,7900,1.4,13.8,0.78,15,160,70,8.4,0.12,–
